Source: article PMC3866226 (Molecular pharmaceutics, 2013)
“And” between values parts separate entries of the source, which are not always exact repeats. Equal entries are not always repeated. “Also recorded” adds a separate entry of the source. Bridge positions count the residues as written; N and C are the ends. Square brackets hold non-standard residues; d marks the D form. Peptide text beside a SMILES is read from it.

Key:
[1] = tested on: B16/F1 melanoma-bearing C57 mice; assay: Urinary metabolites by radio-HPLC; type: in vivo, mouse; details: urine at 2 h post-injection of ~3.7 MBq via tail vein
[2] = tested on: B16/F1 melanoma-bearing C57 mice; assay: Melanoma imaging by small animal SPECT/CT; type: in vivo, mouse; details: 2 h post-injection of 7.4 MBq via tail vein
B16/F1 melanoma cells [3] = assay: Cellular efflux; type: cell-based, murine; details: loaded 2 h at 25 °C, then 2 h of incubation in the culture medium
Method in brief: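 B16/F1 cells were seeded at 2.5×10^5/well and grown overnight at 37 °C. They were loaded with radiopeptide for 2 h at 25 °C and rinsed twice with ice-cold PBS. Release into culture medium was then monitored. At 20, 40, 60, 90 and 120 min, surface-bound and intracellular radioactivity were collected separately and gamma-counted.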

B16/F1 melanoma cells [4] = assay: Cellular internalization; type: cell-based, murine; details: after 20 min of incubation at 25 °C, acid wash pH 4.5, n=3
Method in brief: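 Cells at 2.5×10^5/well were grown overnight at 37 °C and washed with binding medium (MEM, 25 mM HEPES pH 7.4, 0.2% BSA, 0.3 mM 1,10-phenanthroline). They were incubated at 25 °C with ~200,000 cpm HPLC-purified radiopeptide for 20–120 min (n=3). Membrane-bound activity was stripped with 40 mM sodium acetate pH 4.5/0.9% NaCl/0.2% BSA. Cells were lysed in 1 N NaOH for 5 min; both fractions were gamma-counted.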

[5] = tested on: B16/F1 melanoma-bearing C57 mice; assay: Biodistribution in B16/F1 melanoma-bearing C57 mice; type: in vivo, mouse
Method in brief: (§1)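 Female C57 mice bore subcutaneous right-flank tumours from 1×10^6 B16/F1 cells (~0.2 g at 10 days). Radiopeptide, 0.037 MBq in pH 7.4 saline, went in via tail vein. Groups of 4 were killed at 0.5, 2, 4 and 24 h; tumours and organs were weighed and gamma-counted. Blood was taken as 6.5% body weight. Blockade: co-injected 10 µg (6.1 nmol) unlabeled NDP-MSH, 2 h. Results as %ID/g or %ID, mean ± SD, n=4.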

[6] = as above; type: in vivo, mouse; details: female, C57, mouse, iv, 0.037 MBq, total radioactivity
Method in brief: as §1

[7] = tested on: B16/F1 melanoma-bearing C57 mice; assay: Effect of L-lysine co-injection on renal and tumor uptake; type: in vivo, mouse; details: 2 h post-injection, 15 mg L-lysine
Method in brief: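 Groups of 4 tumour-bearing C57 mice received 0.037 MBq radiopeptide mixed with 15 mg L-lysine via injection. Mice were killed at 2 h, and tumours and organs were weighed and gamma-counted. Uptake with versus without L-lysine was compared by unpaired Student's t-test, significance p<0.05.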

Remained intact in the urine [1]: Approximately 70%
Transformed to a more hydrophobic compound in the urine [1]: 30%
Renal uptake as % of the renal uptake of ^99mTc-RTD-Lys-(Arg^11)CCMSH ([5]; 0.5 h post-injection): 62%
Renal uptake as % of the renal uptake of ^99mTc-RTD-Lys-(Arg^11)CCMSH ([5]; 2 h post-injection): 70%
Uptake ratio Tumor/Blood ([5]; 2 h post-injection, NDP blockade): 2.75
Renal uptake as % of the renal uptake of ^99mTc-RTD-Lys-(Arg^11)CCMSH ([5]; 4 h post-injection): 70%
tissue uptake at 0.5 h ([6]; blood): 1.5 ± 0.52 %ID/g
tissue uptake at 2 h ([6]; blood): 0.49 ± 0.05 %ID/g
tissue uptake at 4 h ([6]; blood): 0.54 ± 0.45 %ID/g
tissue uptake at 24 h ([6]; blood): 0.07 ± 0.02 %ID/g
tissue uptake at 0.5 h ([6]; bone): 1.6 ± 0.73 %ID/g
tissue uptake at 2 h ([6]; bone): 0.57 ± 0.08 %ID/g
tissue uptake at 4 h ([6]; bone): 0.54 ± 0.28 %ID/g
tissue uptake at 24 h ([6]; bone): 0.47 ± 0.05 %ID/g
tissue uptake at 0.5 h ([6]; brain): 0.15 ± 0.05 %ID/g
tissue uptake at 2 h ([6]; brain): 0.04 ± 0.01 %ID/g
tissue uptake at 4 h ([6]; brain): 0.02 ± 0.01 %ID/g
tissue uptake at 24 h ([6]; brain): 0.03 ± 0.01 %ID/g
tissue uptake at 0.5 h ([6]; heart): 0.74 ± 0.43 %ID/g
tissue uptake at 2 h ([6]; heart): 0.26 ± 0.15 %ID/g
tissue uptake at 4 h ([6]; heart): 0.16 ± 0.03 %ID/g
tissue uptake at 24 h ([6]; heart): 0.1 ± 0.07 %ID/g
tissue uptake dose at 0.5 h ([6]; intestines): 1.36 ± 0.27 %ID
tissue uptake dose at 2 h ([6]; intestines): 1.59 ± 1.08 %ID
tissue uptake dose at 4 h ([6]; intestines): 0.95 ± 0.3 %ID
tissue uptake dose at 24 h ([6]; intestines): 0.44 ± 0.22 %ID
tissue uptake at 0.5 h ([6]; kidneys): 90.2 ± 15.4 %ID/g
tissue uptake at 2 h ([6]; kidneys): 94 ± 18.3 %ID/g
tissue uptake at 4 h ([6]; kidneys): 73.9 ± 3.73 %ID/g
tissue uptake at 24 h ([6]; kidneys): 44.3 ± 12.1 %ID/g
tissue uptake at 0.5 h ([6]; liver): 1.86 ± 0.17 %ID/g
tissue uptake at 2 h ([6]; liver): 1.4 ± 0.34 %ID/g
tissue uptake at 4 h ([6]; liver): 1.59 ± 0.13 %ID/g
tissue uptake at 24 h ([6]; liver): 1.21 ± 0.26 %ID/g
tissue uptake at 0.5 h ([6]; lung): 2.01 ± 0.97 %ID/g
tissue uptake at 2 h ([6]; lung): 0.87 ± 0.4 %ID/g
tissue uptake at 4 h ([6]; lung): 0.49 ± 0.43 %ID/g
tissue uptake at 24 h ([6]; lung): 0.19 ± 0.1 %ID/g
tissue uptake at 0.5 h ([6]; muscle): 11.2 ± 6.02 %ID/g
tissue uptake at 2 h ([6]; muscle): 0.17 ± 0.1 %ID/g
tissue uptake at 4 h ([6]; muscle): 0.1 ± 0.07 %ID/g
tissue uptake at 24 h ([6]; muscle): 0.26 ± 0.02 %ID/g
tissue uptake at 0.5 h ([6]; pancreas): 0.62 ± 0.25 %ID/g
tissue uptake at 2 h ([6]; pancreas): 0.1 ± 0.02 %ID/g
tissue uptake at 4 h ([6]; pancreas): 0.08 ± 0.08 %ID/g
tissue uptake at 24 h ([6]; pancreas): 0.18 ± 0.07 %ID/g
tissue uptake at 0.5 h ([6]; skin): 9.59 ± 0.62 %ID/g
tissue uptake at 2 h ([6]; skin): 0.69 ± 0.18 %ID/g
tissue uptake at 4 h ([6]; skin): 0.35 ± 0.08 %ID/g
tissue uptake at 24 h ([6]; skin): 0.42 ± 0.27 %ID/g
tissue uptake at 0.5 h ([6]; spleen): 0.82 ± 0.43 %ID/g
tissue uptake at 2 h ([6]; spleen): 0.4 ± 0.1 %ID/g
tissue uptake at 4 h ([6]; spleen): 0.5 ± 0.15 %ID/g
tissue uptake at 24 h ([6]; spleen): 0.34 ± 0.06 %ID/g
tissue uptake at 0.5 h ([6]; stomach): 1.92 ± 0.53 %ID/g
tissue uptake at 2 h ([6]; stomach): 1.21 ± 0.61 %ID/g
tissue uptake at 4 h ([6]; stomach): 0.96 ± 0.27 %ID/g
tissue uptake at 24 h ([6]; stomach): 0.4 ± 0.13 %ID/g
tissue to tissue ratio at 0.5 h ([6]; tumor / blood): 11.1
tissue to tissue ratio at 2 h ([6]; tumor / blood): 34.9
tissue to tissue ratio at 4 h ([6]; tumor / blood): 36.4
tissue to tissue ratio at 24 h ([6]; tumor / blood): 126
tissue to tissue ratio at 0.5 h ([6]; tumor / kidneys): 0.19
tissue to tissue ratio at 2 h ([6]; tumor / kidneys): 0.18
tissue to tissue ratio at 4 h ([6]; tumor / kidneys): 0.27
tissue to tissue ratio at 24 h ([6]; tumor / kidneys): 0.2
tissue to tissue ratio at 0.5 h ([6]; tumor / lung): 8.31
tissue to tissue ratio at 2 h ([6]; tumor / lung): 19.7
tissue to tissue ratio at 4 h ([6]; tumor / lung): 40.1
tissue to tissue ratio at 24 h ([6]; tumor / lung): 46.4
tissue uptake at 0.5 h ([6]; tumor): 16.7 ± 5.31 %ID/g
tissue uptake at 2 h ([6]; tumor): 17.1 ± 3.82 %ID/g
tissue uptake at 4 h ([6]; tumor): 19.6 ± 4.68 %ID/g
tissue uptake at 24 h ([6]; tumor): 8.81 ± 2.13 %ID/g
tissue to tissue ratio at 0.5 h ([6]; tumor/liver): 8.98
tissue to tissue ratio at 2 h ([6]; tumor/liver): 12.2
tissue to tissue ratio at 4 h ([6]; tumor/liver): 12.3
tissue to tissue ratio at 24 h ([6]; tumor/liver): 7.28
tissue to tissue ratio at 0.5 h ([6]; tumor/muscle): 1.48
tissue to tissue ratio at 2 h ([6]; tumor/muscle): 101
tissue to tissue ratio at 4 h ([6]; tumor/muscle): 196
tissue to tissue ratio at 24 h ([6]; tumor/muscle): 33.9
dose excreted at 0.5 h ([6]; urine): 44.5 ± 3.12%
dose excreted at 2 h ([6]; urine): 59.2 ± 9.65%
dose excreted at 4 h ([6]; urine): 67.5 ± 10%
dose excreted at 24 h ([6]; urine): 76.8 ± 8.21%
Reduction of renal uptake by L-lysine co-injection ([7]; versus without L-lysine): 41% and 40–50%
Structure (SMILES): CC(C)[C@H](NC(=O)[C@@H]1CCCN1C(=O)[C@H](CCCNC(=N)N)NC(=O)[C@H](CS)NC(=O)[C@H](Cc1c[nH]c2ccccc12)NC(=O)[C@H](CCCNC(=N)N)NC(=O)[C@@H](Cc1ccccc1)NC(=O)[C@H](Cc1c[nH]cn1)NC(=O)[C@H](CCC(=O)O)NC(=O)[C@H](CS)NC(=O)[C@H](CS)NC(=O)[C@H](CCCCN)NC(=O)[C@@H]1CC(=O)N[C@@H](CCCNC(=N)N)C(=O)N[C@@H](C(C)C)C(=O)N[C@@H](CC(=O)O)C(=O)N[C@H](Cc2ccc(O)cc2)C(=O)N1)C(N)=O [^99mTc-RVD-Lys-(Arg^11)CCMSH, metal not drawn] (RVD[dY]DKCCEH[dF]RWCRPV-NH2; lactam N-5)
Visualization of flank B16/F1 melanoma lesions by SPECT/CT [2]: clearly visualized
Activity remained inside the cells (cellular efflux) (B16/F1 melanoma cells [3]): 70%
Activity internalized in the cells (B16/F1 melanoma cells [4]): ~72%
Effect of L-lysine co-injection on tumor uptake ([7]; p>0.05): didn't affect the tumor uptake; also recorded: without affecting their tumor uptake
